In the library only some 2.1% were active in any assay of this set; here they are far more common.
EBNA-1 inhibitor: blocks EBNA-1 binding to DNA; EBNA-1 DNA binding, fluorescence polarization; inhibition, % at 14.8 µM; 300,000 tested, 0.34% active; AID 1950; in the data active = inhibition above about 28%
PABP1 MLLE inh: inhibitors of microRNA-mediated deadenylation, human PABP1 MLLE binding; inhibition, % at 20 µM; AID 588489; 360,000 tested, 0.36% active; P11940; GST-MLLE / FITC-PAM2 fluorescence polarization; in the data active = inhibition above about 35%, passing the limit was not always enough;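 note: plate controls were DMSO wells with GST-MLLE for no effect and wells lacking GST-MLLE protein for full effect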
ZTA DNA inh: blocks Epstein-Barr virus ZTA, an EBNA-1 counter-screen; P03206; inhibition, % at 11 µM; ZTA-DNA binding, fluorescence polarization; AID 2234; 320,000 tested, 0.15% active; in the data active = inhibition above about 33%
Target sequence (P03206 whole entry, looked up): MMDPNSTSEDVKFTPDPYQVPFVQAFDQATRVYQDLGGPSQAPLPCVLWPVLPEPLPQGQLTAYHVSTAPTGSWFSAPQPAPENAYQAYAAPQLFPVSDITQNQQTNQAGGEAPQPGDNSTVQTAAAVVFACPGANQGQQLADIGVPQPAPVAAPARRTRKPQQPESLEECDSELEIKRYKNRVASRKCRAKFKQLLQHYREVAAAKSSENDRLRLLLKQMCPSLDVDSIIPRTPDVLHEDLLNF
PABP FP inh: blocks human PABP binding to poly(A) RNA; inhibition, % at 35 µM; P11940; 290,000 tested, 1% active; fluorescence polarization; AID 2014;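 note: calls also rest on retests at 20 µM and on dose response follow-up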
eIF4H FP inh: inhibitors of RNA binding by human eIF4H; AID 2012; 290,000 tested, 0.94% active; inhibition, % at 35 µM; Q15056; eIF4H fluorescence polarization binding assay;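 note: calls also rest on retests at 20 µM and on dose response follow-up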
HCV NS3 hel inh: inhibitors of Hepatitis C virus NS3 helicase; inhibition, % at 10.9 µM; 290,000 tested, 0.56% active; NS3 helicase DNA unwinding, Cy5 molecular beacon fluorescence;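 active = inhibition above the mean of all tested compounds plus 3 SD, set per campaign, cut at about 35% in these data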;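 note: 0% = DMSO wells and 100% = thioflavine S control wells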
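System: HCV NS3 helicase fragment; control set: DMSO and thioflavine S; technique: Cy5 fluorescence at 0 and 60 min, beacon hairpin quenching; reagent: beacon DNA duplex substrate plus ATP; replicates: singlicate; schedule: 1 h reaction at 25 °C, ATP-initiated; medium: MOPS buffer pH 6.5 with MgCl2, DTT, Tween20, BSA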
Starred values were filed as active, the others as inactive; ? = inconclusive; . = not tested or not shown; + = active, no number. Unless noted, the rule behind the calls is not given here.

SMILES | EBNA-1 inhibitor | PABP1 MLLE inh | ZTA DNA inh | PABP FP inh | eIF4H FP inh | HCV NS3 hel inh
COc1ccc(-n2nc(C(=O)NCc3ccco3)c3c4ccccc4n(C)c3c2=O)cc1 | 11 | 8 | 8 | 89* | 2.8* | 3
CCOC(=O)c1c(C)oc2c1c(C=NCc1ccccn1)c(O)c1ccccc12 | . | 5 | . | 116* | 121* | 18
Cc1ccc(CSCCNS(=O)(=O)c2ccccc2)cc1 | 9 | 8 | 9 | 121* | 50* | -3
COc1ccc(OCC(=O)NNC(=O)C2CCN(c3ncnc4sc(C)c(C)c34)CC2)cc1 | . | 4 | -3 | . | . | .
CNC(=S)N/N=C/c1ccc(OCC(=O)Nc2c(C)cc(C)cc2C)c(OC)c1 | 6 | -1 | 23 | -16 | -2 | 3
COC(=O)c1c(NC(=O)c2ccc(C)o2)sc2c1CCCCC2 | . | 37* | . | 7 | 10 | 10
COc1cccc(OC)c1C(=O)OCC(=O)N1CC(C)CC(C)C1 (configuration not stated) | . | 3 | 8 | . | . | .
CC(C)(C)NC(=O)C1N(c2cccnc2)C(=O)C2C(C(=O)Nc3ccccc3F)C3(C)C=CC21O3 (configuration not stated) | 0 | 11 | -12 | 2 | -10 | 3
C[n+]1ccccc1/C=C/c1c(F)cccc1F | . | -106 | . | 76* | 63 | -14
CN(C)S(=O)(=O)c1cccc(NC(=S)NC(=O)C2CCCCC2)c1 | 5 | 21 | -10 | 5 | 3 | 10
CCOC(=O)c1cc2c(=O)n3cccc(C)c3nc2n(C)c1=N | . | . | . | 62* | 96* | 11
CN1CCN(C(=S)NC(=O)c2ccc(S(=O)(=O)N3CCOCC3)cc2)CC1 | 2 | 40* | -4 | -1 | -6 | 8
COc1ccccc1/C=c1\sc2nc(-c3cccs3)nn2c1=O | . | . | . | . | . | 14
CC1CC(C)CN(c2nc3c(c(=O)[nH]c(=O)n3C)n2CCCSc2nc3ccccc3s2)C1 (configuration not stated) | . | -2 | . | . | . | -8
CCN1C/C(=C/c2sccc2C)c2nc3ccccc3c(C(=O)O)c2C1 | 2 | 17 | 4 | 83* | 72* | -45
O=C(N/N=C/c1cccn1-c1cccc(C(=O)O)c1)Nc1ccccc1 | 6 | -2 | 8 | + | ? | 26
O=c1[nH]c(=S)[nH]c2c1CN(Cc1ccc(F)cc1)CC2 | -6 | 39* | 3 | . | . | 18
O=C(O)c1ccc(CN2C(=O)c3ccc(C(=O)O)cc3C2=O)cc1 | 5 | 10 | 2 | 0 | -4 | -1
CC(NC(=O)/C(C#N)=C/c1ccc(OCC(=O)O)cc1)c1ccccc1 (configuration not stated) | -5 | -85 | -8 | 64* | 16 | 22
COc1ccccc1CNC(=O)c1ccc(CS(=O)Cc2cccc(Cl)c2)o1 (configuration not stated) | 2 | 10 | 2 | -1 | -2 | -5
CCOC(=O)c1cnc2c(C)c(Cl)ccc2c1NCCCN1CCOCC1 | -4 | -12 | -15 | 1 | -6 | 18
COC(=O)C1=C(C)N(Cc2ccccc2)C(=NCc2ccc(OC)cc2)N[C@H]1c1ccccc1 | . | -117 | . | . | . | .
Nc1ccc(NC(=O)CCN2CCOCC2)cc1 | . | -10 | . | -9 | -6 | -1
COC(=O)c1cc2c(-c3ccccc3)cc3ccccn3c-2c1C(=O)OC | -7 | 35 | -1 | 109* | ? | 8
CO/N=C(\c1ccccc1)c1cccnc1 | 5 | 10 | 7 | -6 | -2 | 12
SMILES | EBNA-1 inhibitor | PABP1 MLLE inh | ZTA DNA inh | PABP FP inh | eIF4H FP inh | HCV NS3 hel inh
O=C(CC1SC(=O)N(c2ccccc2)C1=O)Nc1ccc(Cl)cc1 (configuration not stated) | -7 | 24 | 7 | 2 | -4 | 30
CC(=O)Nc1ccc2nc(-c3ccco3)[nH]c2c1 | 6 | 8 | -2 | 10 | 15 | 0
C=CC[C@@H](CC(=O)N[C@H](CO)Cc1ccccc1)C(=O)N[C@@H](C)COC(=O)[C@@H](CC=C)CC(=O)OC(C)(C)C | . | 6 | . | . | . | .
CC(C)Cc1cc(C(=O)Nc2c(F)cc(F)cc2Br)no1 | 10 | 11 | 0 | -8 | 61* | -2
COC(=O)CCC(=O)OC1(C)C(=O)C2=CN(Cc3ccco3)C(c3ccc(OC)cc3)=CC2=C(Br)C1=O (configuration not stated) | 11 | . | 5 | . | . | .
CCOC(=O)C1CCN(C(=O)COC(=O)CSc2ccc([N+](=O)[O-])cc2)CC1 | 6 | 42* | 3 | . | . | .
COc1ccc(OC)c(NC(=O)c2ccc(-n3cccn3)nc2)c1 | 8 | -5 | -10 | 101* | 106* | -6
NS(=O)(=O)c1ccc(NC(=S)NC(=O)/C=C/c2ccco2)cc1 | -7 | 4 | -10 | 4 | 85* | 6
CCN(CC)CCN1C(=O)c2cccc3cc(N)cc(c23)C1=O | 8 | 105 | 3 | 115* | 91* | 1
COc1ccc(NC(=O)c2ccccc2NS(C)(=O)=O)cc1OC | -6 | -5 | 7 | 10 | 0 | 0
Cc1cc(C(=O)CSc2cccc[n+]2[O-])c(C)n1-c1ccc(Br)cc1 | -4 | . | 3 | -2 | -6 | -6
COc1ccc2c(=O)c3c(=O)n(Cc4ccco4)c(-c4ccco4)nc3oc2c1 | -19 | 8 | -18 | 80* | 86* | 17
COC(=O)c1ccc2cc(OC)c(OC)cc2c1 | . | 3 | . | . | . | .
COc1cc(C(=O)NS(=O)(=O)c2ccccc2C)ccc1Cc1cn(C)c2ccc(NC(=O)OC3CCCC3)cc12 | 9 | . | 9 | 52 | 45* | 7
Nc1nonc1-c1nc2ccccc2n1CC(=O)N/N=C/c1ccc(-c2cccc(C(=O)O)c2)o1 | . | 3 | . | + | 86* | 26
Cc1c(NC(=S)NC(=O)c2cccc3ccccc23)cccc1C(=O)O | 9 | 44* | -1 | -9 | -10 | 19
COC(=O)C1=C(C)N(Cc2ccccc2)C(=NCC(C)C)N[C@H]1c1ccccc1 | 7 | . | 12 | 61* | 94 | -83

Bioassay records (PubChem BioAssay)
